Measured values: ChEMBL document CHEMBL1154487, “Synthesis, chemical and biological studies on new Fe(3+)-glycosilated beta-diketo complexes for the treatment of iron deficiency” (Eur J Med Chem, 2008)
Calls of active or inactive are those of the source. The calls are words filed in the database; no cut-off is given here.

How the values were obtained:
[1] = Amount of free iron in Fe3+/ligand system at pH 2; conditions: buffer
[2] = Chemical stability in phosphate buffer at pH 7 after 1 hr; format: physicochemical; conditions: pH 7, 1 h
[3] = Chemical stability in phosphate buffer at pH 7; format: physicochemical
Summary of the method: (§1)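 The ligand was held at 5×10−5 M in 10−2 M phosphate buffer, pH 7, at 37 °C and constant ionic strength. Degradation was followed as the change in absorbance at 345 nm. First-order kinetics were taken from ln(At/A0) versus time.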

[4] = Cytotoxicity against african green monkey Vero cells at 5 uM; format: cell-based; conditions: chlorocebus sabaeus, read-out: INH
[5] = Cytotoxicity against african green monkey Vero cells at 10 uM; format: cell-based; conditions: chlorocebus sabaeus, read-out: INH
[6] = Chemical stability in phosphate buffer at pH 7 after 8 hrs; format: physicochemical
Summary of the method: as §1

[7] = Protonation constant, pKa by spectrophotometric method; format: physicochemical
Summary of the method: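 Aqueous ligand solutions (2.5×10−5 M) were titrated spectrophotometrically, adjusting pH from 1 to 11 with concentrated NaOH or HCl. The UV absorbance maximum (320–365 nm) was followed versus pH. Protonation constants were computed from the spectral data.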

[8] = Protonation constant, pKa by potentiometric method; format: physicochemical
Summary of the method: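 Potentiometric titration of 3×10−3 M ligand in water at 25.0 °C, ionic strength 0.1 M (NaNO3), under nitrogen. The titrant was 1×10−2 M NaOH, over pH 2–10, with 600–720 s per point. At least 10 titrations of 40 points each were run, and constants were refined by least squares.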

[9] = Octanol-water partition coefficient, log P after 4 hrs by shake flask method; format: physicochemical
Summary of the method: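 Shake-flask method at pH 7.0 (phosphate buffer). Water presaturated with n-octanol was mixed with the ligand or the Fe:L 1:3 system (10−4 M stock) and shaken at 37 °C for 4 h. After phase separation, aqueous concentration was measured spectrophotometrically. Log P is the log of the octanol/water concentration ratio.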

[10] = Cytotoxicity against african green monkey Vero cells at 800 uM; format: cell-based; conditions: chlorocebus sabaeus, read-out: INH
Summary of the method: (§2)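 Vero cells (African green monkey kidney) were grown in MEM with 10% heat-inactivated FCS at 37 °C in 5% CO2. Cells were seeded at 4×10^4 cells/well and grown 72 h with a range of compound concentrations. They were then methanol-fixed, stained with crystal violet, and the dye was extracted into acidic isopropanol and read at 540 nm. Survival is % of untreated control, mean ± SD of 3 experiments, each in triplicate.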

[11] = Cytotoxicity against african green monkey Vero cells at 600 uM; format: cell-based; conditions: chlorocebus sabaeus, read-out: INH
Summary of the method: as §2

Liver microsomes [12] = assay: Antioxidant activity against ferric ion (Fe3+-ADP)-induced lipid peroxidation in rat liver microsomes; conditions: Microsome
Vero [13] = assay: Cytotoxicity against african green monkey Vero cells; format: cell-based; conditions: Chlorocebus sabaeus
Summary of the method: as §2

Liver microsomes [14] = assay: Antioxidant activity against ferric ion (Fe3+-ADP)-induced lipid peroxidation in rat liver microsomes after 30 mins; conditions: Microsome
Vero [15] = assay: Cytotoxicity against african green monkey Vero cells at 400 uM; format: cell-based; conditions: chlorocebus sabaeus
Summary of the method: as §2

Row | Activity [1] [%] | Stability [2] | half-life [3] [h] | Degradation % at 8 h [6] [%] | pKa [7] | pKa [8] | logP at 4 h [9] | SMILES | cytotoxicity at 5 µM [4] [%] | cytotoxicity at 10 µM [5] [%] | cytotoxicity at 800 µM [10] [%] | cytotoxicity at 600 µM [11] [%] | Activity (Liver microsomes [12]) | IC50 (Vero [13]) [µM] | Activity (Liver microsomes [14]) | Activity (Vero [15]) [%]
1 | 30 |  | > 100 | < 10 | 9.22 | 9.26 | 0.39 | CC(=O)/C=C(O)/C=C/c1ccc(O[C@@H]2O[C@H](CO)[C@@H](O)[C@H](O)[C@H]2O)cc1 |  |  | 40 | 2 | inactive |  |  | 
2 | 20 |  | > 100 | < 10 | 8.03 | 8.03 | 0.32 | CC(=O)/C=C(O)/C=C/c1ccc(O[C@@H]2O[C@H](CO)[C@@H](O)[C@H](O)[C@H]2O)c(O)c1 |  |  | 20 |  | inactive |  |  | 10

Further lines, the compound ahead of its results:

Row | SMILES | Activity [1] [%] | Stability [2] | half-life [3] [h] | Degradation % at 8 h [6] [%] | pKa [7] | pKa [8] | logP at 4 h [9] | cytotoxicity at 5 µM [4] [%] | cytotoxicity at 10 µM [5] [%] | cytotoxicity at 800 µM [10] [%] | cytotoxicity at 600 µM [11] [%] | Activity (Liver microsomes [12]) | IC50 (Vero [13]) [µM] | Activity (Liver microsomes [14]) | Activity (Vero [15]) [%]
3 | O=C(O)[C@H](O)[C@@H](O)[C@H](O)[C@H](O)CO [GLUCONIC ACID] | 60 |  |  |  |  |  |  |  |  |  |  |  |  |  | 
4 | COc1cc(/C=C/C(=O)CC(=O)/C=C/c2ccc(O)c(OC)c2)ccc1O [CURCUMIN] |  | Unstable | 0.167 |  |  |  |  | 10 | 20 |  |  |  |  |  | 
5 | COc1cc(/C=C/C(O)=C/C(C)=O)ccc1O[C@@H]1O[C@H](CO)[C@@H](O)[C@H](O)[C@H]1O | 40 |  | > 100 | < 10 | 8.73 | 8.75 | 0.13 |  |  | 65 | 40 |  | 700 | Active | 
